Test results taken from ChEMBL document CHEMBL1687886, “N-cyclic bay-substituted perylene G-quadruplex ligands have selective antiproliferative effects on cancer cells and induce telomere damage” (J Med Chem, 2011).
Calls of active or inactive are those of the source. The calls are words filed in the database; no cut-off is given here.

Tests used:
BJ [1] = experiment: Induction of DNA damage response in human BJ cells expressing human TERT assessed as phosphorylation of […] after 24 hrs by immunofluorescence; type: functional, cell-based
Outline: (§1)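 BJ-EHLT and BJ-hTERT fibroblasts exposed to a range of concentrations for 24 h. Fixed in 2% formaldehyde, permeabilized in 0.25% Triton X-100, immunostained for γ-H2AX and 53BP1. Percentage of positive cells scored. Three independent experiments, SD.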

Nucleic Acid [2] = experiment: Stabilization of human duplex DNA T-loop assessed as change in melting temperature at 1 uM by FRET assay; type: nucleic-acid assay
Nucleic Acid [3] = experiment: Binding affinity to human DK66 duplex DNA structure assessed as bound DNA at 5:20 DNA to drug ratio by electrospray ionization mass spectrometry; type: nucleic-acid assay
Outline: (§2)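 ESI-MS in 150 mM ammonium acetate; DNA 5 μM final (per duplex or quadruplex unit); ligand at drug/DNA ratios 0.5 to 4. Methanol (15%) added just before injection, after binding equilibrium. K1 and K2 for 1:1 and 2:1 complexes, and % bound DNA, taken from relative peak intensities assuming equal response factors. At least three repeats.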

Nucleic Acid [4] = experiment: Binding affinity to human 21-TT G-quadruplex DNA structure assessed as bound DNA at 5:5 DNA to drug ratio by electrospray ionization mass spectrometry; type: nucleic-acid assay; outline: as §2
Nucleic Acid [5] = experiment: Binding affinity to human 21-TT G-quadruplex DNA structure assessed as second step association constant by electrospray ionization mass spectrometry; type: nucleic-acid assay; outline: as §2
Nucleic Acid [6] = experiment: Binding affinity to human 21-TT G-quadruplex DNA structure at 1:1 DNA to calf thymus DNA ratio by competitive inhibition assay; type: nucleic-acid assay; parameters: concentration or dose not given beside the values
Outline: (§3)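 ESI-MS competition: quadruplex DNA and ligand each 5 μM final, plus calf thymus DNA at duplex/quadruplex ratios 1 and 5 (by phosphate concentration), in ammonium acetate. Percentage bound quadruplex and normalized bound quadruplex (N%) measured by mass spectrometry. SD over at least three independent experiments.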

Nucleic Acid [7] = experiment: Binding affinity to human DK66 duplex DNA structure assessed as first step association constant by electrospray ionization mass spectrometry; type: nucleic-acid assay; outline: as §2
Nucleic Acid [8] = experiment: Binding affinity to human 21-TT G-quadruplex DNA structure assessed as bound DNA at 5:10 DNA to drug ratio by electrospray ionization mass spectrometry; type: nucleic-acid assay; outline: as §2
BJ [9] = experiment: Induction of DNA damage response in human BJ cells expressing SV40 early region EHLT assessed as phosphorylation of gamma H2AX at 3 uM after 24 hrs by immunofluorescence; type: functional, cell-based; outline: as §1
BJ [10] = experiment: Induction of DNA damage response in human BJ cells expressing human TERT assessed as phosphorylation of gamma H2AX after 24 hrs by immunofluorescence; type: functional, cell-based; outline: as §1
Nucleic Acid [11] = experiment: Stabilization of 21-mer human F21T G4-telomeric quadruplex assessed as change in melting temperature at 1 uM by FRET assay; type: nucleic-acid assay
Nucleic Acid [12] = experiment: Binding affinity to human 21-TT G-quadruplex DNA structure assessed as first step association constant by electrospray ionization mass spectrometry; type: nucleic-acid assay; outline: as §2
BJ [13] = experiment: Growth inhibition of human BJ cells expressing SV40 early region EHLT at 3 uM on day 8 after 24 hrs trypan blue assay; type: functional; details: read-out: GI
Outline: (§4)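 Cells seeded at 5 ×10^4 per dish; compounds freshly dissolved and added to the medium 24 h after plating, at 0.5 μM or 3 μM (3 μM only for one derivative). Cell number by Coulter counting and viability by trypan blue exclusion daily, day 1 to day 8. Growth inhibition of treated vs untreated cells calculated at days 2, 4, 6 and 8. Representative experiments in quintuplicate, SD shown.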

BJ [14] = experiment: Antiproliferative activity against human BJ cells expressing TERT at 0.5 uM after 2 to 8 days by trypan blue assay; type: cell-based; outline: as §4
BJ [15] = experiment: Antiproliferative activity against human BJ cells expressing SV40 early region EHLT at 3 uM after 24 hrs by Coulter counter method; type: functional, cell-based; details: TDE = time-dependent effect; outline: as §4
Nucleic Acid [16] = experiment: Binding affinity to human 21-TT G-quadruplex DNA structure at 1:5 DNA to calf thymus DNA ratio by competitive inhibition assay; type: nucleic-acid assay; parameters: concentration or dose not given beside the values; outline: as §3
BJ [17] = experiment: Cell cycle arrest in human BJ cells expressing TERT assessed as accumulation at S stage at 0.5 uM after 24 hrs by propidium iodide staining based flow cytometry (reference value: 21%); type: ADME
BJ [18] = experiment: Growth inhibition of human BJ cells expressing SV40 early region EHLT at 0.5 uM on day 8 by trypan blue assay; type: functional; details: 192 h, read-out: GI; outline: as §4
Nucleic Acid [19] = experiment: Binding affinity to human DK66 duplex DNA structure assessed as second step association constant by electrospray ionization mass spectrometry; type: nucleic-acid assay; outline: as §2
Nucleic Acid [20] = experiment: Binding affinity to human DK66 duplex DNA structure assessed as bound DNA at 5:10 DNA to drug ratio by electrospray ionization mass spectrometry; type: nucleic-acid assay; outline: as §2
BJ [21] = experiment: Cell cycle arrest in human BJ cells expressing TERT assessed as accumulation at G2/M stage at 0.5 uM after 24 hrs by propidium iodide staining based flow cytometry (reference value: 17%); type: ADME
BJ [22] = experiment: Cell cycle arrest in human BJ cells expressing TERT assessed as accumulation at G0/G1 stage at 0.5 uM after 72 hrs by propidium iodide staining based flow cytometry (reference value: 83%); type: ADME
BJ [23] = experiment: Cell cycle arrest in human BJ cells expressing TERT assessed as accumulation at G2/M stage at 0.5 uM after 96 hrs by propidium iodide staining based flow cytometry (reference value: 4%); type: ADME
[24] = molecular target: Telomerase reverse transcriptase (Homo sapiens, UniProt O14746); experiment: Inhibition of human Telomerase activity in cell free system by TRAP assay
Outline: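 Cell-free TRAP: protein extract incubated with compound at 1 to 50 μM so telomerase elongates the substrate oligonucleotide. Before PCR, phenol/chloroform/isoamyl-alcohol (50:49:1) extraction removes the ligand and DNA is precipitated overnight at -20 °C. Amplification uses a 36 bp ITAS; products are resolved on 12% PAGE and stained with SYBR Green. Signals are corrected by the no-extract control and normalized to untreated, giving dose-response IC50. Mean of three experiments.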

BJ [25] = experiment: Induction of DNA damage response in human BJ cells expressing SV40 early region EHLT assessed as phosphorylation of […] after 24 hrs by immunofluorescence method; type: functional, cell-based; outline: as §1
BJ [26] = experiment: Cell cycle arrest in human BJ cells expressing TERT assessed as accumulation at S stage at 0.5 uM after 48 hrs by propidium iodide staining based flow cytometry (reference value: 12%); type: ADME
BJ [27] = experiment: Cell cycle arrest in human BJ cells expressing TERT assessed as accumulation at G0/G1 stage at 0.5 uM after 24 hrs by propidium iodide staining based flow cytometry (reference value: 61%); type: ADME
BJ [28] = experiment: Cell cycle arrest in human BJ cells expressing TERT assessed as accumulation at G2/M stage at 0.5 uM after 72 hrs by propidium iodide staining based flow cytometry (reference value: 5%); type: ADME
BJ [29] = experiment: Cell cycle arrest in human BJ cells expressing TERT assessed as accumulation at S stage at 0.5 uM after 72 hrs by propidium iodide staining based flow cytometry (reference value: 10%); type: ADME
BJ [30] = experiment: Cell cycle arrest in human BJ cells expressing TERT assessed as accumulation at G0/G1 stage at 0.5 uM after 96 hrs by propidium iodide staining based flow cytometry (reference value: 86%); type: ADME
Nucleic Acid [31] = experiment: Binding affinity to human DK66 duplex DNA structure assessed as bound DNA at 5:5 DNA to drug ratio by electrospray ionization mass spectrometry; type: nucleic-acid assay; outline: as §2
BJ [32] = experiment: Induction of DNA damage response in human BJ cells expressing SV40 early region EHLT assessed as phosphorylation of gamma H2AX at 0.25 uM after 24 hrs by immunofluorescence method; type: functional, cell-based; outline: as §1
BJ [33] = experiment: Cell cycle arrest in human BJ cells expressing TERT assessed as accumulation at G0/G1 stage at 0.5 uM after 48 hrs by propidium iodide staining based flow cytometry (reference value: 80%); type: ADME
BJ [34] = experiment: Antiproliferative activity against human BJ cells expressing SV40 early region EHLT at 0.5 uM after 24 hrs by Coulter counter method; type: functional, cell-based; outline: as §4
BJ [35] = experiment: Cell cycle arrest in human BJ cells expressing TERT assessed as accumulation at S stage at 0.5 uM after 96 hrs by propidium iodide staining based flow cytometry (reference value: 9%); type: ADME
BJ [36] = experiment: Cell cycle arrest in human BJ cells expressing TERT assessed as accumulation at G2/M stage at 0.5 uM after 48 hrs by propidium iodide staining based flow cytometry (reference value: 6%); type: ADME

Telomerase reverse transcriptase, sequence (O14746 whole entry): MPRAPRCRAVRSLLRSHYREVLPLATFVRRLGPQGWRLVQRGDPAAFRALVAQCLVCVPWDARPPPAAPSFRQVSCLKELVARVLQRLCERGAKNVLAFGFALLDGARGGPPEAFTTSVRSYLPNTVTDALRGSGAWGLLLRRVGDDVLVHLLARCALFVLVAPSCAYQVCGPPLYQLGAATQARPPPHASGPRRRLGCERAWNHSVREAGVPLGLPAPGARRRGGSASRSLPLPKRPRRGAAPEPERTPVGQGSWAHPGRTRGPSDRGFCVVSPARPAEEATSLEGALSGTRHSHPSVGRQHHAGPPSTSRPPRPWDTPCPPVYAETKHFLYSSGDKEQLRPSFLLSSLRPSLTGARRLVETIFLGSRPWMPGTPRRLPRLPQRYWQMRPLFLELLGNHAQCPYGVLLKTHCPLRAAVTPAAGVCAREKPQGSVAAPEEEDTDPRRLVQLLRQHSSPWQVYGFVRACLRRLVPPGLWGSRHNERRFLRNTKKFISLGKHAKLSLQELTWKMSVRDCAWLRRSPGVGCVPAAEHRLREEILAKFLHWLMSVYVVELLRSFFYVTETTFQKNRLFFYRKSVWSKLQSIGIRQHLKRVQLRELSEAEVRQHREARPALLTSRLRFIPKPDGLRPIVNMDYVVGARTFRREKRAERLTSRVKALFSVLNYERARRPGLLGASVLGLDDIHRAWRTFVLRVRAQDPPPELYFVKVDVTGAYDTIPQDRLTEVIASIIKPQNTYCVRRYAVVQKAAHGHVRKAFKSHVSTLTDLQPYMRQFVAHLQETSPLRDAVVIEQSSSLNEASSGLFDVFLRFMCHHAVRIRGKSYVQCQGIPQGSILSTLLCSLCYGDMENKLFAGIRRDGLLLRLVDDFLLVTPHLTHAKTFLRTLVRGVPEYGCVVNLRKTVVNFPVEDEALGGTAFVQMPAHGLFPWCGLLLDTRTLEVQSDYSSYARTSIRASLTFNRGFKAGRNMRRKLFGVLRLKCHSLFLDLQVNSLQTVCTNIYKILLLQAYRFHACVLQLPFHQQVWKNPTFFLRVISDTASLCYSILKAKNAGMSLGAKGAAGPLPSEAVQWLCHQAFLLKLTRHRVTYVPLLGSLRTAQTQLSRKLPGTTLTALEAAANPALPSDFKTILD

Compound | Activity (BJ [1]) | ΔTm (Nucleic Acid [2]) [°C] | Activity (Nucleic Acid [3]) [%] | Activity (Nucleic Acid [4]) [%] | log Ks (Nucleic Acid [5]) | Activity (Nucleic Acid [6]) [%] | log Ks (Nucleic Acid [7]) | Activity (Nucleic Acid [8]) [%] | Activity (BJ [10]) | ΔTm (Nucleic Acid [11]) [°C] | log Ks (Nucleic Acid [12]) | Activity (BJ [14]) | Activity (Nucleic Acid [16]) [%] | also measured
O=C1c2ccc3c4c(N5CCCCC5)cc5c6c(ccc(c7c(N8CCCCC8)cc(c2c37)C(=O)N1CCN1CCCCC1)c64)C(=O)N(CCN1CCCCC1)C5=O | Dose-dependent effect | 0.2 | 12 | 22 | 4.6 | 13 | 3.8 | 33 | Dose-dependent effect | 18.7 | 4.8 | Toxic | 9 | Activity (BJ [9]): Active; inhibition of growth at 3 µM (BJ [13]): 50%; Activity (BJ [15]): tde
O=C1c2ccc3c4c(N5CCCCC5)cc5c6c(ccc(c7c(N8CCCCC8)cc(c2c37)C(=O)N1CCOCCN1CCCCC1)c64)C(=O)N(CCOCCN1CCCCC1)C5=O | – | -0.2 | 20 | 23 | 4.8 | 19 | 4.2 | 34 | – | 9.3 | 4.7 | – | 14 | –
O=C1c2ccc3c4c(N5CCCCC5)cc5c6c(cc(N7CCCCC7)c(c7ccc(c2c37)C(=O)N1CCOCCN1CCCCC1)c64)C(=O)N(CCOCCN1CCCCC1)C5=O | – | 0.1 | 11 | 20 | 4.8 | – | 3.8 | 30 | – | 13.1 | 4.8 | – | – | –
CN1CCN(CCOCCN2C(=O)c3ccc4c5c(N6CCCCC6)cc6c7c(ccc(c8c(N9CCCCC9)cc(c3c48)C2=O)c75)C(=O)N(CCOCCN2CCN(C)CC2)C6=O)CC1 | – | -0.1 | 10 | – | – | – | 3.8 | – | – | 5.2 | 3.9 | – | – | –
CN(C)CCCN1CCN(c2cc3c4c(ccc5c6ccc7c8c(ccc(c2c45)c86)C(=O)N(CCN2CCCCC2)C7=O)C(=O)N(CCN2CCCCC2)C3=O)CC1 | Dose-dependent effect | 2.3 | – | 48 | 5 | 46 | 5.4 | 76 | Dose-dependent effect | 35.5 | 5.5 | Toxic | 32 | Activity (BJ [17]): 3.8%; inhibition of growth at 0.5 µM (BJ [18]): 50%; log Ks (Nucleic Acid [19]): 4.9; Activity (Nucleic Acid [20]): 66%; Activity (BJ [21]): 54.2%; Activity (BJ [22]): 34.7%; Activity (BJ [23]): 54.2%; IC50 [24]: 3 µM; Activity (BJ [25]): Active; Activity (BJ [26]): 3.5%; Activity (BJ [27]): 42%; Activity (BJ [28]): 58%; Activity (BJ [29]): 7.3%; Activity (BJ [30]): 38.2%; Activity (Nucleic Acid [31]): 43%; Activity (BJ [32]): Active; Activity (BJ [33]): 35.4%; Activity (BJ [34]; TDE = time-dependent effect, in the assay text read “after 2 to 8 days” for “after 24 hrs”): tde; Activity (BJ [35]): 7.6%; Activity (BJ [36]): 61.1%
CNCCOCCN1C(=O)c2ccc3c4c(N5CCCCC5)cc5c6c(ccc(c7c(N8CCCCC8)cc(c2c37)C1=O)c64)C(=O)N(CCOCCNC)C5=O | – | -0.4 | 9 | 13 | 4.8 | – | 3.7 | 37 | – | 12.9 | 4.6 | – | – | –
CN(C)CCOCCN1C(=O)c2ccc3c4c(N5CCCCC5)cc5c6c(ccc(c7c(N8CCCCC8)cc(c2c37)C1=O)c64)C(=O)N(CCOCCN(C)C)C5=O | – | 0.9 | 16 | 22.5 | 4.9 | – | 4 | 30 | – | 16.6 | 4.6 | – | – | –
CN1CCN(c2cc3c4c(ccc5c6c(N7CCN(C)CC7)cc7c8c(ccc(c2c45)c86)C(=O)N(CCN2CCCCC2)C7=O)C(=O)N(CCN2CCCCC2)C3=O)CC1 | Dose-dependent effect | 2.9 | – | 45 | 5.6 | 40 | 4.9 | 77 | Dose-dependent effect | 27.4 | 5.4 | Toxic | 22 | Activity (BJ [17]): 13.9%; inhibition of growth at 0.5 µM (BJ [18]): 50%; log Ks (Nucleic Acid [19]): 4.2; Activity (Nucleic Acid [20]): 44%; Activity (BJ [21]): 51%; Activity (BJ [22]): 35.2%; Activity (BJ [23]): 60.4%; IC50 [24]: 10 µM; Activity (BJ [25]): Active; Activity (BJ [26]): 5%; Activity (BJ [27]): 35.1%; Activity (BJ [28]): 58.2%; Activity (BJ [29]): 6.6%; Activity (BJ [30]): 33.1%; Activity (Nucleic Acid [31]): 27%; Activity (BJ [32]): Active; Activity (BJ [33]): 39.8%; Activity (BJ [34]; in the assay text read “after 2 to 8 days” for “after 24 hrs”, TDE = time-dependent effect): tde; Activity (BJ [35]): 6.5%; Activity (BJ [36]): 55.2%
